Results as given in ChEMBL document CHEMBL1127679, “6H-pyrazolo[4,5,1-de]acridin-6-ones as a novel class of antitumor agents. Synthesis and biological activity” (J Med Chem, 1994).
pIC50: −log10 of the molar value.

How the values were obtained:
Nucleic Acid = assay: Relative affinity for DNA binding; assay type: nucleic-acid assay
Mus musculus [1] = organism: Mus musculus; assay: %T/C value measured in antitumor activity using murine P388/ADM cells.; assay type: functional
In short: (§1)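 Mice inoculated ip with P388 leukemia cells or the adriamycin-resistant subline P388/ADM. Drug activity expressed as T/C (%), i.e. mean survival days of the treated group over those of the control group, followed for 60 days. T/C >130% taken as significant. Optimal dose reported in mg/kg per injection.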

Mus musculus [2] = assay: Compound evaluated for optimal dose (mg/kg) per injection against murine P388 leukemia cells; assay type: functional; in short: as §1
Mus musculus [3] = organism: Mus musculus; assay: Compound evaluated for optimal dose per injection against murine sarcoma 180 cells; assay type: functional
In short: (§2)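 Sarcoma 180 cells inoculated sc in mice. Drugs tested for antitumor activity, with the optimal dose given in mg/kg per injection. Activity expressed as treated versus control (T/C) value, and T/C <50% taken as effective.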

Mus musculus [4] = organism: Mus musculus; assay: %T/C value measured in antitumor activity using murine sarcoma 180 tumor cells; assay type: functional; in short: as §2
Mus musculus [5] = organism: Mus musculus; assay: %T/C value measured in antitumor activity using murine P388 leukemia cells; assay type: functional; in short: as §1
Mus musculus [6] = organism: Mus musculus; assay: Compound evaluated for optimal dose per injection against adriamycin resistant murine cell line (P388/ADM cells); assay type: functional; in short: as §1
Mus musculus [7] = organism: Mus musculus; assay: Compound evaluated for optimal dose per injection against murine P388 leukemia cells; assay type: functional; in short: as §1
Mus musculus [8] = organism: Mus musculus; assay: %T/C value measured in antitumor activity using murine P388/ADM cells; assay type: functional; in short: as §1
Mus musculus [9] = organism: Mus musculus; assay: %T/C value measured in antitumor activity using murine sarcoma 180 cells; assay type: functional; in short: as §2

Compound | pIC50 (Nucleic Acid) | T/C (Mus musculus [1]) [%] | Optimal dose (Mus musculus [2]) [mg/kg] | Optimal dose (Mus musculus [3]) [mg/kg] | T/C (Mus musculus [4]) [%] | T/C (Mus musculus [5]) [%] | Optimal dose (Mus musculus [6]) [mg/kg] | Optimal dose (Mus musculus [7]) [mg/kg] | T/C (Mus musculus [8]) [%] | T/C (Mus musculus [9]) [%]
CN(C)CCNCc1nn2c3cccc(O)c3c(=O)c3c(NCCN(C)C)ccc1c32 | 6.80 | – | – | – | – | – | – | – | – | –
CN(C)CCNCc1nn2c3ccccc3c(=O)c3c(NCCN(C)C)ccc1c32 | 6.59 | – | – | – | – | – | – | – | – | –
CN(C)CCNc1ccc2c(CN(CCO)CCO)nn3c4cccc(O)c4c(=O)c1c23 | 6.38 | 134 | 25 | 13 | 42 | >286 | 25 | – | – | –
NCCNCc1nn2c3cccc(O)c3c(=O)c3c(NCCN)ccc1c32 | 6.77 | – | – | 25 | 12 | >254 | 13 | 13 | 138 | –
NCCNCc1nn2c3ccccc3c(=O)c3c(NCCN)ccc1c32 | 6.89 | – | – | – | – | 150 | – | 38 | – | –
NCCCCNc1ccc2c(CNCCO)nn3c4cccc(O)c4c(=O)c1c23 | 6.72 | – | – | – | – | 161 | 50 | 25 | 112 | –
COc1cccc2c1c(=O)c1c(NCCN(C)C)ccc3c(CNCCN(C)C)nn2c31 | 6.80 | – | – | – | – | – | – | – | – | –
COc1cccc2c1C(=O)c1c(O)c3c(c(O)c1C2=O)C[C@@](O)(C(=O)CO)C[C@@H]3O[C@H]1C[C@H](N)[C@H](O)[C@H](C)O1 [DOXORUBICIN] | – | 116 | 7.5 | 7.5 | – | >254 | 7.5 | – | – | 31
COc1cccc2c1c(=O)c1c(NCCN)ccc3c(CNCCN)nn2c31 | 6.74 | – | 25 | – | – | 139 | – | – | – | –
CCNCc1nn2c3cccc(O)c3c(=O)c3c(NCCN(C)C)ccc1c32 | 6.96 | – | – | – | – | 196 | 3.1 | 3.1 | 126 | –
O=c1c2c(O)cccc2n2nc(CNCCO)c3ccc(NCCNCCO)c1c32 | 6.85 | – | 3.1 | 12 | 5 | >208 | 6.3 | – | 145 | –
NCCNc1ccc2c(CNCCCCO)nn3c4cccc(O)c4c(=O)c1c23 | 6.77 | – | 3.1 | – | – | 146 | 6.3 | – | 126 | –
NCCCNc1ccc2c(CN3CCOCC3)nn3c4cccc(O)c4c(=O)c1c23 | 6.05 | 115 | 13 | 13 | – | >278 | 13 | – | – | 33
NCCNc1ccc2c(CNCCCO)nn3c4cccc(O)c4c(=O)c1c23 | 6.85 | – | 3.1 | – | – | >181 | 3.1 | – | 146 | –
O=c1c2c(O)cccc2n2nc(CNCCO)c3ccc(NCCCO)c1c32 | 5.98 | – | 13 | – | – | 152 | 50 | – | 123 | –
NCCCNc1ccc2c(CNCCO)nn3c4cccc(O)c4c(=O)c1c23 | 6.89 | – | – | 6 | 21 | >230 | 6.3 | 13 | 156 | –
CN(C)CCNc1ccc2c(CNCCO)nn3c4cccc(O)c4c(=O)c1c23 | 6.74 | – | – | 3.1 | 9 | >261 | 3.1 | 6.3 | 144 | –
NCCNc1ccc2c(CNCCO)nn3c4cccc(O)c4c(=O)c1c23 | 6.85 | – | – | 6.3 | – | >222 | 1.6 | 1.6 | 152 | 6
